Consider 22 molecules from ChEMBL document CHEMBL5252662, “Rimonabant-Based Compounds Bearing Hydrophobic Amino Acid Derivatives as Cannabinoid Receptor Subtype 1 Ligands” (ACS Med Chem Lett, 2023).

Calls of active or inactive are those of the source. The rule behind the calls is not given here.

Assay [1] concerns the target T1, Cannabinoid receptor 1 (Rattus norvegicus, UniProt P20272). Put plainly: Displacement of [3H]-WIN55212-2 from CB1R in rat brain membranes incubated for 60 mins by radioligand competitive binding assay. It is filed as cell membranes, Membrane. (In general: Loss of bound radioactivity is the signal in a displacement assay; it reports binding, not function.)
For assay [2], the target named is T1, Cannabinoid receptor 1. Put plainly: Agonist activity at rat brain membrane CB1 receptor assessed as stimulation of [35S]GTPgammaS binding incubated for 60 mins. It is filed as cell membranes.
For assay [3], the target named is Cannabinoid receptor 1 (Rattus norvegicus) (UniProt P20272). The assay is described as follows: Agonist activity at rat brain membrane CB1 receptor assessed as stimulation of [35S]GTPgammaS binding incubated for 60 mins relative to control. It is filed as cell membranes. Conditions: filed as agonist. On the technique in general: GTPγS resists hydrolysis and so accumulates on activated G proteins.
Cannabinoid receptor 1 (Rattus norvegicus), sequence (P20272 whole entry): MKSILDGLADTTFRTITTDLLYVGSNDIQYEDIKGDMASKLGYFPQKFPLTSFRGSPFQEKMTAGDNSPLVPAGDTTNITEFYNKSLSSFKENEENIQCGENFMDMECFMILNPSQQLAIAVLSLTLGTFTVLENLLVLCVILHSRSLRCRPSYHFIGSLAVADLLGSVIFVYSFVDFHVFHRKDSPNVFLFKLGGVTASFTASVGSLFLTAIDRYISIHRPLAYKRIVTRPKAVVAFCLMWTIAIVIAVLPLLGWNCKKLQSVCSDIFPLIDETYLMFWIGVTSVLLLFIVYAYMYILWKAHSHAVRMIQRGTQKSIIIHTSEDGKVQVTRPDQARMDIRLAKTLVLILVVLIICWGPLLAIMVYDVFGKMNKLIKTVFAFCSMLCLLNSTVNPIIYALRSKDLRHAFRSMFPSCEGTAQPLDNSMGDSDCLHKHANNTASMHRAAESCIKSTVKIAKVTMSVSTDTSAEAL

The test system of assay [4] is Mus musculus. The assay is described as follows: Induction of food uptake in CD-1 mouse model at 10 mg/kg, ip measured after 1 hr. It is filed as functional, organism-based. The method in brief:
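Mice dosed i.p. at 10 mg/kg and left 30 min. Each was then placed in an individual cage with 2 g of standard chow, and intake was measured over a 1 h test. Mean ± SEM from the same seven mice at each dose, compared with vehicle-treated animals.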

In assay [5] the test system is Mus musculus. The assay is described as follows: Antinociceptive activity in CD-1 mouse assessed as increase in response time to thermal nociceptive stimuli at 10 ug, icv measured after 60 mins by hot plate test. It is filed as functional, organism-based. The note with it: dose 10.0 µg. The method in brief:
(§1)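 Single i.c.v. injection of 10 μg/10 μL; vehicle saline with 0.1% v/v DMSO. Response latency to thermal stimulus on hot plate recorded over time after dosing. Expressed as % maximum possible effect (%MPE) ± SEM, N = 7.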
A general note: Thermal pain tests record how soon the animal reacts.

The subject of assay [6] is Mus musculus. The assay is described as follows: Anti-inflammatory activity against zymosan-induced paw edema CD-1 mouse model assessed as reduction of increased paw volume at 100 ug,sc administered 30 mins prior to zymosan challenge and measured after 1 to 4 hrs. It is filed as functional, organism-based. Conditions: dose 100.0 µg, time lower […], time upper […].
In assay [7] the test system is Mus musculus. Put plainly: Antinociceptive activity in CD-1 mouse assessed as increase in response time to thermal nociceptive stimuli at 10 ug, icv measured at 15 to 120 mins. Conditions: dose 10.0 µg, time lower […], time upper […]. It is filed as functional, organism-based. The method in brief:
as §1

T1 sequence (P20272 whole entry): as above

As a reminder, the Ki is a dissociation constant, usually derived from enzyme kinetics or from competition with a known ligand. With `CC(C)[C@H](NC(=O)c1cc(-n2cccc2)n(-c2ccccc2)n1)C(N)=O`, at Cannabinoid receptor 1 [1], the Ki entry is given as “Not Active”. A word on the EC50: it is the concentration at which the effect is half-maximal. One may read the Emax as the maximal effect, on the per cent scale that the assay sets. On to `Cc1c(C(=O)N[C@H](C(N)=O)C(C)C)nn(-c2ccc(Cl)c(Cl)c2)c1-n1cccc1Cl`, for which the Ki at Cannabinoid receptor 1 [1] (read-out: Ki) was found to be 446 nM. The EC50 on Cannabinoid receptor 1 [2] came to 849 nM. In assay [3], the Emax was 60%. For the molecule `COC(=O)[C@@H](NC(=O)c1cc(-n2cccc2)n(-c2ccc(Cl)cc2)n1)C(C)C`, the outcome with Mus musculus [4] was inactive. Take `CC(C)(C)[C@H](NC(=O)c1cc(-n2cccc2)n(-c2ccccc2)n1)C(=O)O`: the Ki entry at Cannabinoid receptor 1 [1] is recorded as “Not Active”. With `Cc1c(C(=O)N[C@H](C(N)=O)C(C)(C)C)nn(-c2ccc(Cl)c(Cl)c2)c1-n1cccc1Cl`, on Cannabinoid receptor 1 [1] (read-out: Ki), the Ki was determined as 45 nM. Also, at Cannabinoid receptor 1 [2], the EC50 turned out to be 1870 nM. The Emax in assay [3] was 70%. The result with Mus musculus [4] was inactive. As to `Cc1c(C(=O)N[C@H](C(=O)O)C(C)(C)C)nn(-c2ccc(Cl)cc2Cl)c1-n1cccc1Cl`, the Ki result on Cannabinoid receptor 1 [1] is listed as “Not Active”. As to `Cc1c(C(=O)N[C@H](C(=O)O)C(C)C)nn(-c2ccc(Cl)cc2)c1-n1cccc1`, the Ki result at Cannabinoid receptor 1 [1] is on record as “Not Active”. Turning to `COC(=O)[C@@H](NC(=O)c1cc(-n2cccc2)n(-c2ccccc2)n1)C(C)(C)C`, the result in the assay on Mus musculus [4] was Active. With `Cc1c(C(=O)c2cccc3ccccc23)c2cccc3c2n1[C@H](CN1CCOCC1)CO3`, the result with Mus musculus [5] was Active. As to `Cc1c(C(=O)N[C@H](C(N)=O)C(C)(C)C)nn(-c2ccccc2)c1-n1cccc1`, the outcome with Mus musculus [4] was inactive.

Regarding `CNC(=O)[C@@H](NC(=O)c1nn(-c2ccc(Cl)cc2)c(-n2cccc2)c1C)C(C)(C)C`, the outcome in the assay with Mus musculus [4], in the assay with Mus musculus [6] and in the assay with Mus musculus [7] was Active. With `CC(C)(C)[C@H](NC(=O)c1cc(-n2cccc2)n(-c2ccc(Cl)cc2)n1)C(=O)O`, at Cannabinoid receptor 1 [1], the Ki result is “Not Active”.

As to `Cc1c(C(=O)N[C@H](C(=O)O)C(C)C)nn(-c2ccc(Cl)cc2Cl)c1-n1cccc1Cl`, the inhibitory constant (Ki) entry on Cannabinoid receptor 1 [1] is reported as “Not Active”. As for `COC(=O)[C@@H](NC(=O)c1nn(-c2ccc(Cl)cc2)c(-n2cccc2)c1C)C(C)(C)C`, the outcome in the assay on Mus musculus [4] was inactive. On to `CC(C)[C@H](NC(=O)c1cc(-n2cccc2)n(-c2ccccc2)n1)C(=O)O`, for which the Ki result at Cannabinoid receptor 1 [1] is “Not Active”. Consider `Cc1c(C(=O)N[C@H](C(=O)O)C(C)C)nn(-c2ccccc2)c1-n1cccc1`, for which the Ki result at Cannabinoid receptor 1 [1] is listed as “Not Active”.

Consider `CC(C)[C@H](NC(=O)c1cc(-n2cccc2)n(-c2ccc(Cl)cc2)n1)C(=O)O`, for which the Ki result on Cannabinoid receptor 1 [1] was “Not Active”. The same measure, in the same setting: next, `Cc1c(C(=O)N[C@H](C(=O)O)C(C)(C)C)nn(-c2ccccc2)c1-n1cccc1`: “Not Active”.

With `COC(=O)[C@@H](NC(=O)c1nn(-c2ccc(Cl)cc2Cl)c(-n2cccc2Cl)c1C)C(C)C`, the result in the assay on Mus musculus [4] was Active.

Turning to `Cc1c(C(=O)N[C@H](C(N)=O)C(C)(C)C)nn(-c2ccc(Cl)cc2)c1-n1cccc1`, in the assay with Mus musculus [4], the result was inactive. Consider `COC(=O)[C@@H](NC(=O)c1cc(-n2cccc2)n(-c2ccc(Cl)cc2)n1)C(C)(C)C`, for which the outcome in the assay with Mus musculus [4] was inactive. In the case of `CNC(=O)[C@@H](NC(=O)c1nn(-c2ccc(Cl)cc2Cl)c(-n2cccc2Cl)c1C)C(C)(C)C`, the Ki result on Cannabinoid receptor 1 [1] was “Not Active”.
